Source: ChEMBL document CHEMBL4152223 (Eur J Med Chem, 2018)
In brackets after ≈: the same amount, converted by molar mass.

Key:
[1] = Selectivity ratio of MIC for INH/RIF/rifabutine/STM/EMB/clofazimine resistant Mycobacterium tuberculosis Praha 1 to MIC for Mycobacterium tuberculosis H37Rv; type: functional
[2] = Selectivity index, ratio of IC50 for human HepG2 cells to MIC for INH/RIF/rifabutine/STM/EMB resistant Mycobacterium tuberculosis 234/2005; type: toxicity; settings: read-out: Selectivity Index
How it was run: (§1)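 SI is calculated as HepG2 IC50 divided by MIC. HepG2 cells (passage 2-4) were grown in EMEM with 10% FBS, L-glutamine and non-essential amino acids. Compounds in DMSO were tested in triplicate at eight concentrations, and viability was read by MTS tetrazolium reduction. 10% DMSO served as the 0% viability control.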

[3] = system: Mycobacterium tuberculosis; assay: Antimycobacterial activity against INH/RIF/rifabutine/STM/EMB/OFX/gentamicin/amikacin resistant Mycobacterium tuberculosis Praha 131 after 14 days; type: functional; settings: Praha 131, 336 h
How it was run: (§2)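 MIC against four MDR-TB strains and one XDR-TB strain, each inoculated at 10^-3 dilution, using the same broth method as for drug-susceptible M. tuberculosis. Concentrations tested were 1000 down to 1 µM in twofold-type steps (1000, 500, 250, 125, 62.5, 32, 16, 8, 4, 2, 1 µM). MIC is the lowest concentration with complete growth inhibition.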

[4] = system: Mycobacterium tuberculosis; assay: Antimycobacterial activity against INH/RIF/rifabutine/STM resistant Mycobacterium tuberculosis 9449/2006 after 21 days; type: functional; settings: 9449/2006, 504 h; how it was run: as §2
[5] = Selectivity ratio of MIC for INH/RIF/rifabutine/STM/EMB/OFX/clofazimine resistant Mycobacterium tuberculosis Praha 4 to MIC for Mycobacterium tuberculosis H37Rv; type: functional
[6] = Selectivity ratio of MIC for INH/RIF/rifabutine/STM/EMB/OFX/gentamicin/amikacin resistant Mycobacterium tuberculosis Praha 131 to MIC for Mycobacterium tuberculosis H37Rv; type: functional
[7] = system: Mycobacterium tuberculosis; assay: Antimycobacterial activity against INH/RIF/rifabutine/STM/EMB resistant Mycobacterium tuberculosis 234/2005 after 14 days; type: functional; settings: 234/2005, 336 h; how it was run: as §2
[8] = Selectivity ratio of MIC for INH/RIF/rifabutine/STM resistant Mycobacterium tuberculosis 9449/2006 to MIC for Mycobacterium tuberculosis H37Rv; type: functional
[9] = Selectivity index, ratio of IC50 for human HepG2 cells to MIC for INH/RIF/rifabutine/STM/EMB/OFX/gentamicin/amikacin resistant Mycobacterium tuberculosis Praha 131; type: toxicity; settings: read-out: Selectivity Index; how it was run: as §1
[10] = system: Mycobacterium tuberculosis; assay: Antimycobacterial activity against INH/RIF/rifabutine/STM/EMB resistant Mycobacterium tuberculosis 234/2005 after 21 days; type: functional; settings: 234/2005, 504 h; how it was run: as §2
[11] = Selectivity ratio of MIC for INH/RIF/rifabutine/STM/EMB resistant Mycobacterium tuberculosis 234/2005 to MIC for Mycobacterium tuberculosis H37Rv; type: functional
[12] = system: Mycobacterium tuberculosis; assay: Antimycobacterial activity against INH/RIF/rifabutine/STM/EMB/OFX/gentamicin/amikacin resistant Mycobacterium tuberculosis Praha 131 after 21 days; type: functional; settings: Praha 131, 504 h; how it was run: as §2
[13] = system: Mycobacterium tuberculosis; assay: Antimycobacterial activity against INH/RIF/rifabutine/STM/EMB/OFX/clofazimine resistant Mycobacterium tuberculosis Praha 4 after 21 days; type: functional; settings: Praha 4, 504 h; how it was run: as §2
[14] = system: Mycobacterium tuberculosis; assay: Antimycobacterial activity against INH/RIF/rifabutine/STM resistant Mycobacterium tuberculosis 9449/2006 after 14 days; type: functional; settings: 9449/2006, 336 h; how it was run: as §2
[15] = Selectivity index, ratio of IC50 for human HepG2 cells to MIC for INH/RIF/rifabutine/STM resistant Mycobacterium tuberculosis 9449/2006; type: toxicity; settings: read-out: Selectivity Index; how it was run: as §1
[16] = system: Mycobacterium tuberculosis; assay: Antimycobacterial activity against INH/RIF/rifabutine/STM/EMB/clofazimine resistant Mycobacterium tuberculosis Praha 1 after 21 days; type: functional; settings: Praha 1, 504 h; how it was run: as §2
[17] = system: Mycobacterium tuberculosis; assay: Antimycobacterial activity against INH/RIF/rifabutine/STM/EMB/OFX/clofazimine resistant Mycobacterium tuberculosis Praha 4 after 14 days; type: functional; settings: Praha 4, 336 h; how it was run: as §2
[18] = Selectivity index, ratio of IC50 for human HepG2 cells to MIC for INH/RIF/rifabutine/STM/EMB/clofazimine resistant Mycobacterium tuberculosis Praha 1; type: toxicity; settings: read-out: Selectivity Index; how it was run: as §1
[19] = Selectivity index, ratio of IC50 for human HepG2 cells to MIC for INH/RIF/rifabutine/STM/EMB/OFX/clofazimine resistant Mycobacterium tuberculosis Praha 4; type: toxicity; settings: read-out: Selectivity Index; how it was run: as §1
[20] = system: Mycobacterium tuberculosis; assay: Antimycobacterial activity against INH/RIF/rifabutine/STM/EMB/clofazimine resistant Mycobacterium tuberculosis Praha 1 after 14 days; type: functional; settings: Praha 1, 336 h; how it was run: as §2

Compound: CCCNC(=O)NNC(=O)c1ccncc1
- Ratio [1]: < 125
- selectivity ratio [2]: > 312
- MIC [3]: 16 µM (≈ 3.56 µg/mL)
- MIC [4]: 16 µM (≈ 3.56 µg/mL)
- Ratio [5]: < 125
- Ratio [6]: < 125
- MIC [7]: 16 µM (≈ 3.56 µg/mL)
- Ratio [8]: < 125
- selectivity ratio [9]: > 312
- MIC [10]: 16 µM (≈ 3.56 µg/mL)
- Ratio [11]: < 125
- MIC [12]: 16 µM (≈ 3.56 µg/mL)
- MIC [13]: 16 µM (≈ 3.56 µg/mL)
- MIC [14]: 16 µM (≈ 3.56 µg/mL)
- selectivity ratio [15]: > 312
- MIC [16]: 16 µM (≈ 3.56 µg/mL)
- MIC [17]: 16 µM (≈ 3.56 µg/mL)
- selectivity ratio [18]: > 312
- selectivity ratio [19]: > 312
- MIC [20]: 16 µM (≈ 3.56 µg/mL)

Compound: CNC(=O)NNC(=O)c1ccncc1
- Ratio [1]: < 125
- selectivity ratio [2]: > 80
- MIC [3]: 32 µM (≈ 6.21 µg/mL)
- MIC [4]: 62.5 µM (≈ 12.1 µg/mL)
- Ratio [5]: < 125
- Ratio [6]: < 125
- MIC [7]: 62.5 µM (≈ 12.1 µg/mL)
- Ratio [8]: < 125
- selectivity ratio [9]: > 80
- MIC [10]: 62.5 µM (≈ 12.1 µg/mL)
- Ratio [11]: < 125
- MIC [12]: 62.5 µM (≈ 12.1 µg/mL)
- MIC [13]: 62.5 µM (≈ 12.1 µg/mL)
- MIC [14]: 62.5 µM (≈ 12.1 µg/mL)
- selectivity ratio [15]: > 80
- MIC [16]: 62.5 µM (≈ 12.1 µg/mL)
- MIC [17]: 62.5 µM (≈ 12.1 µg/mL)
- selectivity ratio [18]: > 80
- selectivity ratio [19]: > 80
- MIC [20]: 62.5 µM (≈ 12.1 µg/mL)

Compound: CCNC(=O)NNC(=O)c1ccncc1
- selectivity ratio [2]: > 32
- MIC [3]: 125 µM (≈ 26 µg/mL)
- MIC [4]: 125 µM (≈ 26 µg/mL)
- MIC [7]: 125 µM (≈ 26 µg/mL)
- selectivity ratio [9]: > 32
- MIC [10]: 125 µM (≈ 26 µg/mL)
- MIC [12]: 125 µM (≈ 26 µg/mL)
- MIC [13]: 125 µM (≈ 26 µg/mL)
- MIC [14]: 125 µM (≈ 26 µg/mL)
- selectivity ratio [15]: > 32
- MIC [16]: 125 µM (≈ 26 µg/mL)
- MIC [17]: 125 µM (≈ 26 µg/mL)
- selectivity ratio [18]: > 32
- selectivity ratio [19]: > 32
- MIC [20]: 125 µM (≈ 26 µg/mL)

Compound: CCCCCCCCCCCCNc1nnc(-c2ccncc2)o1
- selectivity ratio [2]: > 6.25
- MIC [3]: 4 µM (≈ 1.32 µg/mL)
- MIC [4]: 4 µM (≈ 1.32 µg/mL)
- MIC [7]: 4 µM (≈ 1.32 µg/mL)
- selectivity ratio [9]: > 12.5
- MIC [10]: 8 µM (≈ 2.64 µg/mL)
- MIC [12]: 8 µM (≈ 2.64 µg/mL)
- MIC [13]: 8 µM (≈ 2.64 µg/mL)
- MIC [14]: 4 µM (≈ 1.32 µg/mL)
- selectivity ratio [15]: > 6.25
- MIC [16]: 8 µM (≈ 2.64 µg/mL)
- MIC [17]: 4 µM (≈ 1.32 µg/mL)
- selectivity ratio [18]: > 6.25
- selectivity ratio [19]: > 6.25
- MIC [20]: 4 µM (≈ 1.32 µg/mL)
